Results reported in ChEMBL document CHEMBL3817785, “Synthetic sulfoglycolipids targeting the serine-threonine protein kinase Akt” (Bioorg Med Chem, 2016).
Calls of active or inactive are those of the source. The rule behind the calls is not given here.

Key:
[1] = biological target: RAC-alpha serine/threonine-protein kinase (Mus musculus) (UniProt P31750); experiment: Inhibition of Akt phosphorylation in mouse NIH/3T3-K-RAS cells at 100 uM pretreated for 1 hr by Western blot analysis; assay type: cell-based
Chain of RAC-alpha serine/threonine-protein kinase (Mus musculus) (P31750 whole entry): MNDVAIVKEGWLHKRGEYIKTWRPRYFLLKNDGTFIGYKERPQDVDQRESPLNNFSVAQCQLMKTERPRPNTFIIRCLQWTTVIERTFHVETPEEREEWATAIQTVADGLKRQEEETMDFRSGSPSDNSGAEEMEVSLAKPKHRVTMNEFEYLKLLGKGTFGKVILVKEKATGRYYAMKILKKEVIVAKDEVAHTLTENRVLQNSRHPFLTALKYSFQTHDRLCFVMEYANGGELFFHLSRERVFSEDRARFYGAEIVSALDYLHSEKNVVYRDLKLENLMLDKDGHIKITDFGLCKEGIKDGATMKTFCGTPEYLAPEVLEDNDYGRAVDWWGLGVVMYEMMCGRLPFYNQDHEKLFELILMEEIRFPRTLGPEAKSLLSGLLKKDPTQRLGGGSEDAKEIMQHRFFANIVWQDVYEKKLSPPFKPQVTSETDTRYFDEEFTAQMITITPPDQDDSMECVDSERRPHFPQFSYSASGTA
Procedure, shortened: (§1)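 K-ras-transformed NIH 3T3 cells (DMEM, 10% NBCS, 37 °C) plated at 3 x 10⁵ cells/mL, starved 16 h in 0.5% serum, pretreated 1 h with compound at 100 µM or DMSO, then stimulated with 10% serum for 30 min. Lysates (15 µg) on 8% SDS-PAGE, probed for phospho-Akt Ser473, reprobed for total Akt, actin loading control; ECL; densitometry from three experiments.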

[2] = biological target: T1, RAC-alpha serine/threonine-protein kinase (Homo sapiens, UniProt P31749); experiment: Inhibition of human Akt1 PH domain using AKTide-2T as substrate at 100 uM by ELISA
T1 sequence (P31749 whole entry, the tested form may be a part): as the sequence (P31750 whole entry) above, with N2S, S50A, A100T, R112K, T117E, T389K, N410G, D415H counted along it
Procedure, shortened: (§2)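 Kit ELISA: wells precoated with AKTide-2T; constitutively active human Akt1 (25 m units/well) plus compound in kinase buffer (100 µM final, or 1–250 µM for concentration-response), Mg2+/ATP added. Phospho-substrate detected by HRP anti-phospho-AKTide-2T antibody with TMB, A450.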

[3] = system: TPC1; experiment: Antiproliferative activity against human TPC1 cells harboring RET/PTC-1 rearrangement assessed as cell growth inhibition after 72 hrs by coulter counter method; assay type: functional, cell-based
Procedure, shortened: (§3)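 Cells seeded in complete medium in 12-well plates: Nim-1 at 5000 cells/cm² and TPC-1 at 3000 cells/cm², both in DMEM + 10% FBS; K1 at 4000 cells/cm² in DMEM:Ham's F12:MCDB 105 (2:1:1) + 20% serum; 37 °C, 5% CO2. Next day, exposed to increasing concentrations or DMSO (0.5% final) for 72 h. Cells trypsinized and Coulter-counted; survival as % of untreated, duplicates; IC50 = 50% growth inhibition.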

[4] = system: IGROV-1; experiment: (§4) Antiproliferative activity against human IGROV1 cells assessed as cell growth inhibition after 24 hrs by coulter counter method; assay type: functional, cell-based
Procedure, shortened: (§5)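 Seeded at 5000 cells/cm² in complete RPMI (10% serum), 37 °C, 5% CO2; next day serum-starved and drug-treated for 24 h, then complete medium restored for a further 48 h. Cells trypsinized and counted by Coulter counter 72 h after treatment start; survival vs untreated; IC50 = concentration inhibiting proliferation by 50%; duplicates, two independent experiments, mean ± SEM.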

[5] = system: K1; experiment: (§6) Antiproliferative activity against human K1 cells expressing BRAF V600E/PI3K E542K mutants assessed as cell growth inhibition after 72 hrs by coulter counter method; assay type: functional, cell-based; procedure, shortened: as §3
[6] = biological target: RAC-alpha serine/threonine-protein kinase (Mus musculus) (UniProt P31750); experiment: Inhibition of serum-stimulated Akt phosphorylation in mouse NIH/3T3-K-RAS cells at 100 uM pretreated for 1 hr followed by serum addition for 30 mins by Western blot analysis; assay type: cell-based; procedure, shortened: as §1
[7] = organism: Homo sapiens; experiment: (§7) Antiproliferative activity against PTEN-deficient human Nim1 cells expressing BRAF V600E mutant assessed as cell growth inhibition after 72 hrs by coulter counter method; assay type: functional; procedure, shortened: as §3
[8] = biological target: T1, RAC-alpha serine/threonine-protein kinase; conditions: IGROV-1, 3 to 10 uM
[9] = biological target: T1, RAC-alpha serine/threonine-protein kinase; conditions: IGROV-1, 3 to 10 uM; remark: listed apart in the source
[10] = biological target: T1, RAC-alpha serine/threonine-protein kinase; conditions: IGROV-1, 3 to 10 uM; remark: listed apart in the source
[11] = biological target: T1, RAC-alpha serine/threonine-protein kinase; experiment: Inhibition of human Akt1 PH domain using AKTide-2T as substrate by ELISA; procedure, shortened: as §2
[12] = biological target: T1, RAC-alpha serine/threonine-protein kinase; experiment: Inhibition of Akt in human IGROV1 cells assessed as reduction in GSK3alpha phosphorylation at Ser21 at 3 uM after 24 hrs by Western blot analysis; assay type: cell-based; conditions: IGROV-1
Procedure, shortened: (§8)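 Seeded in complete RPMI; 24 h later serum-starved and exposed to drug or vehicle for 24 h; total protein extracted and immunoblotted for serine-phosphorylated GSK-3α, GSK-3β and BAD.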

[13] = biological target: T1, RAC-alpha serine/threonine-protein kinase; experiment: Inhibition of Akt in human IGROV1 cells assessed as reduction in GSK3beta phosphorylation at Ser9 at 3 uM after 24 hrs by Western blot analysis; assay type: cell-based; conditions: IGROV-1; procedure, shortened: as §8
[14] = biological target: T1, RAC-alpha serine/threonine-protein kinase; experiment: Inhibition of Akt in human IGROV1 cells assessed as reduction in BAD phosphorylation at Ser136 at 3 uM after 24 hrs by Western blot analysis; assay type: cell-based; conditions: IGROV-1; procedure, shortened: as §8
[15] = system: TPC1; experiment: Antiproliferative activity against human TPC1 cells harboring RET/PTC-1 rearrangement assessed as cell growth inhibition at 50 uM after 72 hrs by coulter counter method relative to control; assay type: functional; conditions: TPC1, 72 h, read-out: GI
Procedure, shortened: (§9)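 Cells plated in complete medium (TPC-1 3000 cells/cm², DMEM + 10% FBS; K1 4000 cells/cm², DMEM:Ham's F12:MCDB 105 2:1:1 + 20% serum), 37 °C, 5% CO2. Next day exposed to drug or DMSO (0.5% final) for 72 h; trypsinized, Coulter counted; % survival vs untreated; duplicates, two independent experiments, mean ± SEM; Student's two-tailed t test.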

[16] = as §4; assay type: functional, cell-based; conditions: IGROV-1, 24 h; procedure, shortened: as §5
[17] = Antiproliferative activity against human K1 cells expressing BRAF V600E/PI3K E542K mutants assessed as cell growth inhibition at 50 uM after 72 hrs by coulter counter method relative to control; assay type: functional; conditions: K1, 72 h, read-out: GI; procedure, shortened: as §9
[18] = system: K1; experiment: Cytotoxicity against human K1 cells expressing BRAF V600E/PI3K E542K mutants assessed as vacuolated and granulated cytoplasm at 50 uM after 72 hrs by coulter counter method; assay type: functional, cell-based
[19] = biological target: T1, RAC-alpha serine/threonine-protein kinase; conditions: 1 uM
[20] = as §6; assay type: functional, cell-based; conditions: K1, 72 h; procedure, shortened: as §3
[21] = as §7; assay type: functional; procedure, shortened: as §3

For CCCCCCCCO[C@@H]1O[C@H](CS(=O)(=O)O)[C@@H](O)[C@H](O)[C@H]1O, the inhibition [1] was “inactive”, the inhibition [2] was 14% and the “growth inhibition (GI)” value [3] was “inactive”. The “growth inhibition (GI)” value [4] was “inactive”, the “growth inhibition (GI)” value [5] was “inactive” and the inhibition [6] was “inactive”. The “growth inhibition (GI)” value [7] was “inactive”.

In the case of O=c1[nH]c2ccccc2n1C1CCN(Cc2ccc(-c3nc4cc5[nH]cnc5cc4nc3-c3ccccc3)cc2)CC1, the inhibition [2] is reported as 89%, the inhibition [8] is reported as “Active” and the inhibition [9] is reported as “Active”. For the same compound, the inhibition [10] was “Active”.

CCCCCCCCCCCC(=O)OCC(CO)O[C@@H]1O[C@H](CS(=O)(=O)O)[C@@H](O)[C@H](O)[C@H]1O (some centres not stated) showed an inhibition [2] of 31%.

For CCCCCC(=O)OCC(COC(=O)CCCCC)O[C@@H]1O[C@H](CS(=O)(=O)O)[C@@H](O)[C@H](O)[C@H]1O, the inhibition [2] was 13%.

For CCCCCCCCCCCCCCCCCCOP(=O)([O-])OC1CC[N+](C)(C)CC1 [PERIFOSINE], the IC50 [11] was 43.3 µM.

O=S(=O)(O)C[C@H]1O[C@@H](OC(CO)CO)[C@H](O)[C@@H](O)[C@@H]1O showed an inhibition [2] of 13%.

In the case of CCCCCCCCCCCCCCCCCC(=O)OCC(CO)O[C@@H]1O[C@H](CS(=O)(=O)O)[C@@H](O)[C@H](O)[C@H]1O (some centres not stated), the inhibition [1] is reported as “Active”, the inhibition [12] is reported as “Active” and the inhibition [13] is reported as “Active”. For the same compound, the inhibition [2] was 86%, the “growth inhibition (GI)” value [3] was “Dose-dependent effect” and the inhibition [14] was “Active”. The IC50 [11] was 31.3 µM, the inhibition [11] was “Dose-dependent effect” and the inhibition of growth at 50 µM [15] was 30%. For the same compound, the IC50 [16] was 2 µM, the “growth inhibition (GI)” value [5] was “Dose-dependent effect” and the inhibition [6] was 40%. The inhibition of growth at 50 µM [17] was 30%, the “growth inhibition (GI)” value [7] was “Dose-dependent effect” and the Activity [18] was “Active”.

With CCCCCCCCO[C@@H]1O[C@H](CN)[C@@H](O)[C@H](O)[C@H]1O the inhibition [1] was “inactive”, the inhibition [2] was 6% and the “growth inhibition (GI)” value [3] was “inactive”. The “growth inhibition (GI)” value [4] was “inactive”, the “growth inhibition (GI)” value [5] was “inactive” and the inhibition [6] was “inactive”. The “growth inhibition (GI)” value [7] was “inactive”.

For CCCCCCCCCCCC(=O)OCC(COC(=O)CCCCCCCCCCC)O[C@@H]1O[C@H](CS(=O)(=O)O)[C@@H](O)[C@H](O)[C@H]1O, the inhibition [2] was 77%.

With CN[C@@H]1C[C@H]2O[C@@](C)([C@@H]1OC)n1c3ccccc3c3c4c(c5c6ccccc6n2c5c31)C(=O)NC4 the inhibition [19] was “Active”.

In the case of CCCCCCCCCCCCOS(=O)(=O)[O-].[Na+], the inhibition [2] is reported as “inactive”.

Work on CCCCCC(=O)OCC(CO)O[C@@H]1O[C@H](CS(=O)(=O)O)[C@@H](O)[C@H](O)[C@H]1O (some centres not stated) yielded an inhibition [2] of 18%.

Work on CO[C@@H]1O[C@H](CS(=O)(=O)O)[C@@H](O)[C@H](O)[C@H]1O yielded an inhibition [2] of 28%.

CCCCCCCCCCCC(=O)OCC(COC(=O)CCCCCCCCCCC)O[C@@H]1O[C@H](CO)[C@@H](O)[C@H](O)[C@H]1O gave an inhibition [2] of 7%.

With O=c1[nH]c2ccccc2n1C1CCN(Cc2ccc(-c3nc4cc5nc[nH]c5cc4nc3-c3ccccc3)cc2)CC1 the IC50 ([3]; TPC1, 72 h) was 11 µM, the IC50 [16] was 0.3 µM and the IC50 [20] was 10 µM. For the same compound, the IC50 [21] was 3 µM.
